According to the RNAGym collection of RNA variant scans (doi:10.1126/science.aae0568):
Variants at the floor of the assay were thinned out.

B1: tRNA (parent)
chain: GUUCCGUUGGCGUAAUGGUAACGCGUCUCCCUCCUAAGGAGAAGACUGCGGGUUCGAGUCCCGUACGGAACG

Variants of: B1
Test: yeast fitness relative to wild type (ratio to wild type); higher = fitter; tRNA-Arg(CCU), competitive growth, 37 C, YPD
Outline: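 A pool of Saccharomyces cerevisiae strains, each with a tRNA-Arg(CCU) gene variant at the native genomic locus, was competed in YPD at 37°C for 24 hours across six parallel replicates. The variants had been chemically synthesised at a 3% per-site mutation rate over 69 sites, and gene amplicons before and after competition were read by 100-nucleotide paired-end sequencing. Darwinian fitness relative to wild type rested on changes in genotype frequencies. Genotypes required ≥ 100 starting reads, and estimates < 0.5 were set to 0.5.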

Variant | yeast fitness
C30U C46U A70G | 0.601
C30G G39C U59C G63C | 0.558
C30G G39C | 0.579
C30U C49U G52A | 0.584
C30G C31G U32A C66U | 0.527
C30G C61U A69U | ≤ 0.5
C30G U64A | 0.784
C31A A37G | 0.672
C31A A37C | 0.665
C30U C34A A36G C60U A70U | ≤ 0.5
C30G G58A A69U | 0.535
C30A U53C A70C | 0.506
C30U U35A G63C A65C | ≤ 0.5
C30U U35A G63C A65U | ≤ 0.5
C30G C33G C60G | ≤ 0.5
C30U U47C C66U | 0.577
C30U A42G A43U U54A | ≤ 0.5
C30U G52A | 0.785
C30G G68A | 0.698
C30G G68C | 0.691
C30G G68U | 0.64

Variant | yeast fitness
C30G G39C C55A | ≤ 0.5
C30G C33A G50A G52A C60U C61G | ≤ 0.5
C30U C34G A40C C49G G68C | ≤ 0.5
C30U C46U A65C | 0.658
C30U C31U A40C A65C | ≤ 0.5
C30G A57G G63A | ≤ 0.5
C30A G56A C60G | ≤ 0.5
C30G A43C C62U | 0.533
C30U C46U G50A A69G | 0.605
C30G | 0.68
C30U | 1.01
C30U G56A A69C | 0.566
C30U A42C G48C U64C | ≤ 0.5
C30U G38A G68C | 0.574
C30A G41C | 0.796
C30G A42U G51C | ≤ 0.5
C30U U54A | 0.561
C30U C31G G39C C55A C62U A70U | ≤ 0.5
C30G C31G G38C C46G C49U | 0.532
C30U C34G G39A C49G C61U | ≤ 0.5
C30U C61U | 0.826

Variant | yeast fitness
C30U C61G | 0.671
C30G A36G A57U | ≤ 0.5
C30U G41A A69C | ≤ 0.5
C31A A37U C49A | 0.745
C30U A36C A37G U47C | ≤ 0.5
C30G A43U G48C U64G | ≤ 0.5
C30U G39C C60U | ≤ 0.5
C30U C66U A69U | 0.602
C30U U32A A57U | 0.692
C30U G44A G56A | ≤ 0.5
C30U A40C C49G | ≤ 0.5
C30U A45G A65G | 0.538
C30U C31G A36C | ≤ 0.5
C30G U35A A65C | ≤ 0.5
C30G C61U A70G | 0.603
C30A C55U C62G | 0.508
C31A A37G C55U A57G | 0.531
C31A A40U C46A | 0.555
C31A A40U C46A A70C | 0.626
C30G C31U | 0.678
C30U G38C C55G C61U | ≤ 0.5

Variant | yeast fitness
C30G C33U C49U G56A | ≤ 0.5
C30U C31G A57U | ≤ 0.5
C30G U47G A65G | ≤ 0.5
C30A G41C G51A | ≤ 0.5
C30U A57G C66U | 0.53
C30U G38C U64C A65G | ≤ 0.5
C30U A37U | 0.65
C30U C60U | 0.734
C30U C60G | 0.661
C30U C60A | 0.593
C30G C33U C49U | 0.556
C30G A65G | 0.639
C30G C31G U64C A65C | ≤ 0.5
C30A U35A C61G | ≤ 0.5
C30U A70C | 0.869
C30U A70G | 0.941
C30U A70U | 0.962
C31A A40G A43G G52C U59G | ≤ 0.5
C30G G38A | 0.572
C30G G48A | 0.633
